Reference: ChEMBL document CHEMBL1132144, “Synthesis of 9-O-substituted derivatives of 9-hydroxy-5, 6-dimethyl-6H-pyrido[4,3-b]carbazole-1-carboxylic acid (2-(dimethylamino)ethyl)amide and their 10- and 11-methyl analogues with improved antitumor activity” (J Med Chem, 1999)

Tests used:
L1210 = assay: Inhibition of murine L1210 leukemia cell proliferation measured by the MTT assay; assay type: functional, cell-based; conditions: Mus musculus
Procedure, shortened: (§1)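 Murine L1210 leukemia and B16 melanoma cells were grown in RPMI 1640 with 10% fetal calf serum, 2 mM L-glutamine, penicillin/streptomycin and 10 mM HEPES (pH 7.4). Cells were exposed to nine serial drug dilutions in triplicate for about four doubling times (L1210 48 h, B16 96 h), then read by microculture tetrazolium (MTT) assay. IC50 is the concentration halving optical density versus untreated controls, averaged over ≥2 independent experiments.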

Mus musculus [1] = assay: Long-term survivors among 12 mice infected with P388 leukemia, scored on day 60 at 10 mg/kg dose; assay type: functional
Procedure, shortened: (§2)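 B6D2F1 mice in groups of 6–7 were inoculated ip on day 0 with 10^6 P388 cells. Dihydrochloride salts were dissolved in water and given iv on day 1 or on days 1, 5 and 9. Doses ranged from a low nontoxic dose to a toxic one. Long-term survivors were counted at day 60.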

Mus musculus [2] = assay: Percent median survival time of mice injected with B16 melanoma, at a intraperitoneal compound dose of 2.5 mg/kg
Mus musculus [3] = assay: Long-term survivors among 14 mice infected with B16 melanoma, scored on day 90 at 2.5 mg/kg dose
Mus musculus [4] = assay: Long-term survivors among 18 mice infected with P388 leukemia, scored on day 60 at 40 mg/kg dose; assay type: functional; procedure, shortened: as §2
Mus musculus [5] = assay: Percent median survival time of mice intraperitoneally injected with P388 leukemia was determined from tested at 10 mg/kg at day1,5,9 dose to that of control; assay type: functional
Procedure, shortened: (§3)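 P388 leukemia in B6D2F1 mice (groups of 6–7), 10^6 cells inoculated ip on day 0. Dihydrochloride salts were dissolved in water and given iv on day 1 or on days 1, 5, 9. Three doses were tested, then five if active. %T/C = median survival treated/control × 100, reported at the optimal dose (no toxic death, weight loss <20%), from one or two representative experiments.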

Mus musculus [6] = assay: Percent median survival time of mice intraperitoneally injected with P388 leukemia was determined from tested at 40 mg/kg at day1 dose to that of control; assay type: functional; conditions: route intraperitoneal; procedure, shortened: as §3
B16 = assay: Inhibition of murine B16 melanoma cell proliferation measured by the MTT assay; assay type: functional, cell-based; conditions: Mus musculus; procedure, shortened: as §1
Mus musculus [7] = assay: Percent median survival time of mice injected with B16 melanoma, at a intraperitoneal compound dose of 5 mg/kg
Mus musculus [8] = assay: Long-term survivors among 12 mice infected with P388 leukemia, scored on day 60 at 10 mg/kg dose on day 1, 5, 9; assay type: functional; procedure, shortened: as §2
Mus musculus [9] = assay: Long-term survivors among 12 mice infected with P388 leukemia, scored on day 60 at 20 mg/kg dose on day 1; assay type: functional; procedure, shortened: as §2
Mus musculus [10] = assay: Long-term survivors among 7 mice infected with B16 melanoma, scored on day 90 at 40 mg/kg dose on day 1, 5, 9; assay type: functional
Mus musculus [11] = assay: Percent median survival time of mice injected with P388 leukemia, at a subcutaneous compound dose of 20 mg/kg; assay type: functional
Mus musculus [12] = assay: Percent median survival time of mice injected with P388 leukemia, at a subcutaneous compound dose of 10 mg/kg; assay type: functional
Mus musculus [13] = assay: Percent median survival time of mice intraperitoneally injected with P388 leukemia was determined from tested at 320 mg/kg at day1 dose to that of control; assay type: functional; conditions: route intraperitoneal; procedure, shortened: as §3
Mus musculus [14] = assay: Long-term survivors among 7 mice infected with B16 melanoma, scored on day 90 at 80 mg/kg dose
Mus musculus [15] = assay: Long-term survivors among 6 mice infected with P388 leukemia, scored on day 60 at 320 mg/kg dose; assay type: functional; procedure, shortened: as §2
Mus musculus [16] = assay: Long-term survivors among 6 mice infected with P388 leukemia, scored on day 60 at 160 mg/kg dose; assay type: functional; procedure, shortened: as §2
Mus musculus [17] = assay: Percent median survival time of mice intraperitoneally injected with P388 leukemia was determined from tested at 160 mg/kg at day1,5,9 dose to that of control; assay type: functional; conditions: route intraperitoneal; procedure, shortened: as §3
Mus musculus [18] = assay: Percent median survival time of mice injected with B16 melanoma, at a intraperitoneal compound dose of 80 mg/kg
Mus musculus [19] = assay: Long-term survivors among 6 mice infected with B16 melanoma, scored on day 90 at 102 mg/kg dose on day 1; assay type: functional
Mus musculus [20] = assay: Long-term survivors among 6 mice infected with P388 leukemia, scored on day 60 at 5 mg/kg dose on day 1; assay type: functional; procedure, shortened: as §2
Mus musculus [21] = assay: Percent median survival time of mice injected with P388 leukemia, at a subcutaneous compound dose of 5 mg/kg on day 1, 5, 9; assay type: functional
Mus musculus [22] = assay: Percent median survival time of mice injected with P388 leukemia, at a subcutaneous compound dose of 5 mg/kg on day 1; assay type: functional
Mus musculus [23] = assay: Percent median survival time of mice injected with B16 melanoma, at a intraperitoneal compound dose of 20 mg/kg
Mus musculus [24] = assay: Percent median survival time of mice intraperitoneally injected with P388 leukemia was determined from tested at 20 mg/kg at day1,5,9 dose to that of control; assay type: functional; conditions: route intravenous; procedure, shortened: as §3
Mus musculus [25] = assay: Long-term survivors among 6 mice infected with P388 leukemia, scored on day 60 at 20 mg/kg dose on day 1; assay type: functional; procedure, shortened: as §2
Mus musculus [26] = assay: Long-term survivors among 6 mice infected with P388 leukemia, scored on day 60 at 20 mg/kg dose on day 1, 5, 9; assay type: functional; procedure, shortened: as §2
Mus musculus [27] = assay: Long-term survivors among 7 mice infected with P388 leukemia, scored on day 90 at 5 mg/kg dose; assay type: functional
Mus musculus [28] = assay: Percent median survival time of mice intraperitoneally injected with P388 leukemia was determined from tested at 20 mg/kg at day1 dose to that of control; assay type: functional; conditions: route intraperitoneal; procedure, shortened: as §3
Mus musculus [29] = assay: Long-term survivors among 10 mice infected with P388 leukemia, scored on day 60 at 10 mg/kg dose; assay type: functional
Mus musculus [30] = assay: Long-term survivors among 10 mice infected with P388 leukemia, scored on day 60 at 20 mg/kg dose; assay type: functional
Mus musculus [31] = assay: Long-term survivors among 6 mice infected with P388 leukemia, scored on day 60 at 7.5 mg/kg dose; assay type: functional; procedure, shortened: as §2
Mus musculus [32] = assay: Percent median survival time of mice injected with P388 leukemia, at a intravenous compound dose of 7.5 mg/kg
Mus musculus [33] = assay: Percent median survival time of mice injected with B16 melanoma, at a intraperitoneal compound dose of 0.5 mg/kg
Mus musculus [34] = assay: Long-term survivors among 6 mice infected with P388 leukemia, scored on day 60 at 20 mg/kg dose; assay type: functional; procedure, shortened: as §2
Mus musculus [35] = assay: Long-term survivors among 7 mice infected with B16 melanoma, scored on day 90 at 20 mg/kg dose

With `Cc1c2c(C(=O)NCCN(C)C)nccc2c(C)c2c1c1cc(O)ccc1n2C` the IC50 (L1210) was 13.4 nM, the LTS (Mus musculus [1]) was 9 and the T/C (Mus musculus [2]) was 166%. The LTS (Mus musculus [3]) was 1, the LTS (Mus musculus [4]) was 15 and the T/C (Mus musculus [5]) was greater than 600%. It also gave a T/C (Mus musculus [6]) greater than 600% and an IC50 (B16) of 3.4 nM.

In the case of `Cc1c2ccnc(C(=O)NCCN(C)C)c2cc2c3cc(OC(=O)C4C[C@@H]4c4ccccc4)ccc3n(C)c12` (some centres undefined), the IC50 (L1210) is reported as 30.9 nM, the T/C (Mus musculus [7]) is reported as 129% and the LTS (Mus musculus [8]) is reported as 0. For the same compound, the LTS (Mus musculus [9]) was 0, the LTS (Mus musculus [10]) was 0 and the T/C (Mus musculus [11]) was 146%. For the same compound, the IC50 (B16) was 14.1 nM and the T/C (Mus musculus [12]) was 152%.

`Cc1c2ccnc(C(=O)NCCN(C)C)c2cc2c3cc(OP(=O)(O)OCc4ccccc4)ccc3n(C)c12` showed an IC50 (L1210) of 4000 nM, a T/C (Mus musculus [13]) of 142% and an LTS (Mus musculus [14]) of 0. The LTS (Mus musculus [15]) was 0, the LTS (Mus musculus [16]) was 0 and the T/C (Mus musculus [17]) was 111%. The T/C (Mus musculus [18]) was 144% and the IC50 (B16) was 511 nM.

In the case of `Cc1c2ccnc(C(=O)NCCN(C)C)c2cc2c3cc(OC(=O)N4CCN(C(c5ccccc5)c5ccccc5)CC4)ccc3n(C)c12`, the IC50 (L1210) is reported as 164 nM, the LTS (Mus musculus [19]) is reported as 0 and the LTS (Mus musculus [20]) is reported as 0. For the same compound, the T/C (Mus musculus [21]) was 94%, the T/C (Mus musculus [22]) was 102% and the T/C (Mus musculus [23]) was 102%. For the same compound, the IC50 (B16) was 590 nM.

In the case of `Cc1c2ccnc(C(=O)NCCN(C)C)c2cc2c3cc(OCC4C[C@@H]4c4ccccc4)ccc3n(C)c12` (some centres undefined), the IC50 (L1210) is reported as 374 nM, the T/C (Mus musculus [7]) is reported as 94% and the T/C (Mus musculus [24]) is reported as 99%. The LTS (Mus musculus [25]) was 0, the LTS (Mus musculus [26]) was 0 and the LTS (Mus musculus [27]) was 0. The T/C (Mus musculus [28]) was 102% and the IC50 (B16) was 279 nM.

Work on `COc1cccc2c1C(=O)c1c(O)c3c(c(O)c1C2=O)C[C@@](O)(C(=O)CO)C[C@@H]3O[C@H]1C[C@H](N)[C@H](O)[C@H](C)O1` [DOXORUBICIN] yielded an IC50 (L1210) of 34.3 nM, a T/C (Mus musculus [2]) of 456% and an LTS (Mus musculus [29]) of 4. The T/C (Mus musculus [11]) was 258%, the LTS (Mus musculus [30]) was 2 and the IC50 (B16) was 7.6 nM. For the same compound, the T/C (Mus musculus [12]) was 332%.

For `Cc1c2cc[n+](C)cc2c(C)c2c1[nH]c1ccc(O)cc12` [ELLIPTINIUM], the IC50 (L1210) was 54.6 nM, the LTS (Mus musculus [31]) was 0 and the T/C (Mus musculus [32]) was 112%. It also gave a T/C (Mus musculus [33]) of 133%, an LTS (Mus musculus [34]) of 0 and an LTS (Mus musculus [35]) of 0. For the same compound, the T/C (Mus musculus [11]) was 138% and the IC50 (B16) was 106 nM.
